The values that follow come from ChEMBL document CHEMBL4304834, “3-Amino-chromanes and Tetrahydroquinolines as Selective 5-HT2B, 5-HT7, or σ1 Receptor Ligands” (ACS Med Chem Lett, 2019).

Common to all, as to format: cell-based
Test [1] addresses Sodium-dependent noradrenaline transporter (Homo sapiens, UniProt P23975). The experiment in a line: Displacement of [3H]-Nisoxetine from human recombinant NET receptor expressed in stable HEK cells after 90 mins by microbeta scintillation counting method. In outline:
(§1)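 Radioligand binding run by the NIMH Psychoactive Drug Screening Program. […] Otherwise Ki comes from sigmoidal curve fits of triplicate measurements in a single experiment, or is averaged over repeated experiments each run in triplicate.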

For test [2], the target named is 5-hydroxytryptamine receptor 1B (Homo sapiens, UniProt P28222). The experiment in a line: Displacement of [3H]5-CT from human recombinant 5-HT1B receptor expressed in stable HEK cells after 90 mins by microbeta scintillation counting method. In outline: (§2)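 Radioligand binding was run by the NIMH Psychoactive Drug Screening Program. Compounds were first screened at 10 μM. Those giving ≥50% binding were taken to full competition curves. Ki is reported as pKi from a sigmoidal curve fit of triplicate measurements in a single experiment; the error is the curve-fit error.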
(In general: Loss of bound radioactivity is the signal in a displacement assay; it reports binding, not function.)

In a further test the target is D(2) dopamine receptor (Homo sapiens, UniProt P14416). As to the kind of experiment: Displacement of [3H]-N-methylspiperone from human recombinant dopamine D2 receptor expressed in stable fibroblast cells at 10 uM after 90 mins by microbeta scintillation counting method relative to control. In outline:
as §1

In the next test the target is D(1A) dopamine receptor (Homo sapiens, UniProt P21728). As to the kind of experiment: Displacement of [3H]-SCH23390 from human recombinant dopamine D1 receptor expressed in HEKT cells after 90 mins by microbeta scintillation counting method. In outline:
as §2

The target in test [3] is Delta-type opioid receptor (Homo sapiens, UniProt P41143). The experiment in a line: Displacement of [3H]-DADLE from human recombinant DOR receptor expressed in stable HEK cells after 90 mins by microbeta scintillation counting method. In outline: as §1
A further test addresses T1, D(4) dopamine receptor (Homo sapiens, UniProt P21917).
T1 sequence (P21917 whole entry): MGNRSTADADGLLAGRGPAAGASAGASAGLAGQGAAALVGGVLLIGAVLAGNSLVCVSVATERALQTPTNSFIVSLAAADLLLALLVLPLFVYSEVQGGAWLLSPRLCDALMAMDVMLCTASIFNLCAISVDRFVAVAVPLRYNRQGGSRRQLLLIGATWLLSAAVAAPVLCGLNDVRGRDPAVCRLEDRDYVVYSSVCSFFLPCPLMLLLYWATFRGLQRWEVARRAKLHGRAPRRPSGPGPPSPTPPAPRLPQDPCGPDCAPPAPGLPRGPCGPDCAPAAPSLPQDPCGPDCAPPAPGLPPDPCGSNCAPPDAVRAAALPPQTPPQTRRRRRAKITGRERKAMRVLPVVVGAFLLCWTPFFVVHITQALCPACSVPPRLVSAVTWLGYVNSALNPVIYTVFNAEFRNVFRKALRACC
The experiment in a line: Displacement of [3H]-methylspiperone from human recombinant dopamine D4 receptor expressed in Stable HEK cells after 90 mins by microbeta scintillation counting method. In outline:
as §2

For test [4], the target named is T2, Muscarinic acetylcholine receptor M1 (Homo sapiens, UniProt P11229).
T2 sequence (P11229 whole entry): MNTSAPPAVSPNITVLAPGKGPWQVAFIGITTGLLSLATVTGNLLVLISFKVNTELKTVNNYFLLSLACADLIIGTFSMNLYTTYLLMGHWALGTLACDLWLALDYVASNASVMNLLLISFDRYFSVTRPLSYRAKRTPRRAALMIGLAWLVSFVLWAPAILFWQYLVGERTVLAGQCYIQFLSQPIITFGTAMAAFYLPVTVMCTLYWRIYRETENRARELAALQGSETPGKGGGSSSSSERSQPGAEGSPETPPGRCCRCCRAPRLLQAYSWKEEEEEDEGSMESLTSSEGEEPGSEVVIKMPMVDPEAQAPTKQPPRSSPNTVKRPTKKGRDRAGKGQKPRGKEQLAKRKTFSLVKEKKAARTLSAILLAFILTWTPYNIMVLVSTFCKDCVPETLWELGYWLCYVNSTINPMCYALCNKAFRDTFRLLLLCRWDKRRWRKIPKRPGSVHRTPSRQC
The experiment in a line: Displacement of [3H]-QNB/[3H]-NMS from human recombinant Muscarinic acetylcholine M1 receptor expressed in stable CHO cells after 90 mins by microbeta scintillation counting method. In outline:
as §2

In test [5] the target is T3, Alpha-1B adrenergic receptor (Homo sapiens, UniProt P35368).
T3 sequence (P35368 whole entry): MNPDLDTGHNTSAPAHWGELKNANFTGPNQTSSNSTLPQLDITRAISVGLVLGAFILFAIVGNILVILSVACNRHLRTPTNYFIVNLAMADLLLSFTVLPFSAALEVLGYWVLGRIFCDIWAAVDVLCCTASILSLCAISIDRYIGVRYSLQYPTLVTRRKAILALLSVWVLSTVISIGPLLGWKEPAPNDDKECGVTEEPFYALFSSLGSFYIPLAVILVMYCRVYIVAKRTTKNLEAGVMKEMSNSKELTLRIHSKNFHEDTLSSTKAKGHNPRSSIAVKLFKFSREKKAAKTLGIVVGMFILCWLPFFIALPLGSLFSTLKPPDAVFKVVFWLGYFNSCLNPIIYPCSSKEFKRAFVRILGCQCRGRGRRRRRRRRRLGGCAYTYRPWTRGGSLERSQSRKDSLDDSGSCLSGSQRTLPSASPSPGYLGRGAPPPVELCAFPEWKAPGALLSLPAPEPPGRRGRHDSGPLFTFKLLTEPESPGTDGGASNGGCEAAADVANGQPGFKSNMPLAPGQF
As to the kind of experiment: Displacement of [3H]-Prazosin from human recombinant adrenergic Alpha1B receptor expressed in HEKT cells after 90 mins by microbeta scintillation counting method. In outline: as §2

Test [6] addresses T4, D(1B) dopamine receptor (Homo sapiens, UniProt P21918). As to the kind of experiment: Displacement of [3H]-SCH23390 from human recombinant dopamine D5 receptor expressed in HEKT cells after 90 mins by microbeta scintillation counting method. In outline: as §2
Test [7] deals with T4, D(1B) dopamine receptor. As to the kind of experiment: Displacement of [3H]-SCH23390 from human recombinant dopamine D5 receptor expressed in HEKT cells at 10 uM after 90 mins by microbeta scintillation counting method relative to control.
In test [8] the target is T5, Alpha-2A adrenergic receptor (Homo sapiens, UniProt P08913).
T5 sequence (P08913 whole entry): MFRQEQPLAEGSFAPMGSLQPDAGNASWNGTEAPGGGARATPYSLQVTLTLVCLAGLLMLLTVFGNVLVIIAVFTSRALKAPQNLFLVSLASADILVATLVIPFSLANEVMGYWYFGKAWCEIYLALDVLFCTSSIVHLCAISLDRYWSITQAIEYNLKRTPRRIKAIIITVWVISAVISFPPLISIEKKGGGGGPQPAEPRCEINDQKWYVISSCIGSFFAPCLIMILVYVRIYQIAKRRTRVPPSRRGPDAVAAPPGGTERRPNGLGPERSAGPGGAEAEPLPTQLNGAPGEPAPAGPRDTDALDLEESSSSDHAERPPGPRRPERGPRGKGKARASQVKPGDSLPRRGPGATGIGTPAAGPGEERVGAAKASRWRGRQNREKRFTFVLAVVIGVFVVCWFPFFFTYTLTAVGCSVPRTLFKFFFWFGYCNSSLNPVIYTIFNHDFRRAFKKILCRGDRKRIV
The experiment in a line: Displacement of [3H]-Rauwolscine from human recombinant adrenergic Alpha2A receptor expressed in stable MDCK cells after 90 mins by microbeta scintillation counting method. In outline: as §2

Chain of Delta-type opioid receptor (P41143 whole entry): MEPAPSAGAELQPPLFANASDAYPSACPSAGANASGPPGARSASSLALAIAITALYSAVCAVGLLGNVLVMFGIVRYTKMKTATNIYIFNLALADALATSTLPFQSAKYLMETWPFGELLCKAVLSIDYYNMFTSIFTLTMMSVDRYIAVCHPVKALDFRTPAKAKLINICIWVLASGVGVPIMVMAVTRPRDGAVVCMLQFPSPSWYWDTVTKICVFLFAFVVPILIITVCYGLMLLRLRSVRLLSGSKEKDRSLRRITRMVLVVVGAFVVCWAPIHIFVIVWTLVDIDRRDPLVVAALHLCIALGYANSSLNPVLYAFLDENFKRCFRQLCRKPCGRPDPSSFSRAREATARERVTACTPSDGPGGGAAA
Chain of D(1A) dopamine receptor (P21728 whole entry): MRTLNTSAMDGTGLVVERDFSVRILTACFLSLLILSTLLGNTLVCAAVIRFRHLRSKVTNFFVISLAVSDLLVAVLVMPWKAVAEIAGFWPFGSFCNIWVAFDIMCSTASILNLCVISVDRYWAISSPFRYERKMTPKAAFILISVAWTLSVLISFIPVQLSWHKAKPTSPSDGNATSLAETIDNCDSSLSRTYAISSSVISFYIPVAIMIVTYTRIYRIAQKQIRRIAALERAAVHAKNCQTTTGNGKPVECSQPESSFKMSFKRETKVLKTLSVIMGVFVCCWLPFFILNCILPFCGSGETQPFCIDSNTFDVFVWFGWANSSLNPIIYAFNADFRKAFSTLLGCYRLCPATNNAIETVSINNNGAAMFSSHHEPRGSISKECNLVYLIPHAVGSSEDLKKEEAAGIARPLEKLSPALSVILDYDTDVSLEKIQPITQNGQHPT
Chain of 5-hydroxytryptamine receptor 1B (P28222 whole entry): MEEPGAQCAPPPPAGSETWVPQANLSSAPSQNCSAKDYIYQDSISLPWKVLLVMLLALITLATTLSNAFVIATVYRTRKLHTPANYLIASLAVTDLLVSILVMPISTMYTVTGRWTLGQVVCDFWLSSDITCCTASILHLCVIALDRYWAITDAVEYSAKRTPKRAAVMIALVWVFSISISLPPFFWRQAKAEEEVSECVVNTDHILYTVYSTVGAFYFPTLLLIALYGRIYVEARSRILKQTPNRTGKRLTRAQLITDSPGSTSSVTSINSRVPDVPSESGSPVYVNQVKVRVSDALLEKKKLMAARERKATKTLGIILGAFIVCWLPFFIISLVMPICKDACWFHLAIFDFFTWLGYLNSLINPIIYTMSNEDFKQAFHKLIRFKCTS
Chain of D(2) dopamine receptor (P14416 whole entry): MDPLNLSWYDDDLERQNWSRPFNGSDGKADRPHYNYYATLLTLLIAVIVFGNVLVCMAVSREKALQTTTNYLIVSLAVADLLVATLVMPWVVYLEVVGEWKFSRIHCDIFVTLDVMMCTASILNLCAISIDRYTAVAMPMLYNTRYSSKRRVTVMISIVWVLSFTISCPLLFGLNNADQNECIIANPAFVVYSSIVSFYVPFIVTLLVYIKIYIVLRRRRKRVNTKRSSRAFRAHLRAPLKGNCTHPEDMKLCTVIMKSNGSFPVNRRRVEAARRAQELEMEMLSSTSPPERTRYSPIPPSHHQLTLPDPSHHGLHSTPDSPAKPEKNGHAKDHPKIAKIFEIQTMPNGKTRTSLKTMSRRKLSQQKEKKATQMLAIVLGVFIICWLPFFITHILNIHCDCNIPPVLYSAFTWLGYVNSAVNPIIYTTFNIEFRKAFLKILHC
T4 sequence (P21918 whole entry): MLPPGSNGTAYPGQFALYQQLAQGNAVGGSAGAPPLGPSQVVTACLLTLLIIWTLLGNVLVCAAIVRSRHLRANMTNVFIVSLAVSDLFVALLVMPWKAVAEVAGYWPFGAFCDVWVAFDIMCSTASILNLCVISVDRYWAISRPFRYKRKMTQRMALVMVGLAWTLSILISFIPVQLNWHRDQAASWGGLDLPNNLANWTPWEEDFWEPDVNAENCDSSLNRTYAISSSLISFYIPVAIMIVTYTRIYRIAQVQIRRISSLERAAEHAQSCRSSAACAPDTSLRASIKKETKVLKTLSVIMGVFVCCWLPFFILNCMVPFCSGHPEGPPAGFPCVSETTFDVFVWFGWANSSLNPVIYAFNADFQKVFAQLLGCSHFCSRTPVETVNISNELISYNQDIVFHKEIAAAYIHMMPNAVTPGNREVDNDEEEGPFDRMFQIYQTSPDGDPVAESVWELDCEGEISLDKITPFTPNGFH
Chain of Sodium-dependent noradrenaline transporter (P23975 whole entry): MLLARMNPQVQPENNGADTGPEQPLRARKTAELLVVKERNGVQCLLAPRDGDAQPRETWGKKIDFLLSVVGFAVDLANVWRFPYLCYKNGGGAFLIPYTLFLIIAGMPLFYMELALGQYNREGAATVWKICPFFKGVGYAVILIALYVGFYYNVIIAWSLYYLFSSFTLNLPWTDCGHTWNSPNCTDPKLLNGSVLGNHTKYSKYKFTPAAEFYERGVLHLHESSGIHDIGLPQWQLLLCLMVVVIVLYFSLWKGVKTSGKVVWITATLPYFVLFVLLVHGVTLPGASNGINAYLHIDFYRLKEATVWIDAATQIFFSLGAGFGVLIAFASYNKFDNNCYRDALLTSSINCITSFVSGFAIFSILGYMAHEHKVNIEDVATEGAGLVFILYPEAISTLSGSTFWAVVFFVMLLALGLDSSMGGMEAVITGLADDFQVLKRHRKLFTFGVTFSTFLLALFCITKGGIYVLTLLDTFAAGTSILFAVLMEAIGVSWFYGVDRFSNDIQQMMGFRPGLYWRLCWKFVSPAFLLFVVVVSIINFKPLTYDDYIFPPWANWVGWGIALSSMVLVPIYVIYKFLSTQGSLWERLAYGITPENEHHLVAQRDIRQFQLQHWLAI

In the case of `COc1cc(OC)c2c(c1)OC[C@@]1(C)NCC[C@@H]21` (racemic), the Ki (in [1]; in test [2]; on D(1A) dopamine receptor; in [3]; at D(4) dopamine receptor; in test [4]) was more than 10 µM each time. In addition, the Ki (in test [5]; on D(1B) dopamine receptor [6]) was more than 10 µM in each case. In addition, the inhibition on D(2) dopamine receptor and at D(1B) dopamine receptor [7] was less than 50% in each case.

For the compound `C[C@@]12CN(c3ccccc3)c3ccccc3[C@@H]1CCN2` (racemic), the Ki (commonly a dissociation constant, usually derived from enzyme kinetics or from competition with a known ligand) in test [1] was 1.58 µM; in test [2] it was more than 10 µM; at D(1A) dopamine receptor, more than 10 µM; in test [3], more than 10 µM; at D(4) dopamine receptor it was more than 10 µM; in [4], more than 10 µM. For the same compound, the Ki (in [5]; at D(1B) dopamine receptor [6]) was more than 10 µM each time.

Regarding `CC[C@H]1c2cc(OC)ccc2CC[C@@]1(C)N` (racemic), the Ki in test [8] was 6.31 µM; in [1] it was 2.51 µM; in test [2] it was more than 10 µM; at D(1A) dopamine receptor, more than 10 µM; in test [3], more than 10 µM; at D(4) dopamine receptor, more than 10 µM. Moreover, the Ki (in test [4]; in [5]; on D(1B) dopamine receptor [6]) was more than 10 µM throughout. Also, the inhibition at D(2) dopamine receptor and on D(1B) dopamine receptor [7] was less than 50% each time.

Take `CC[C@H]1c2cc(C)ccc2OC[C@@]1(C)N` (racemic): the Ki is more than 10 µM in [8]; 0.316 µM in test [1]; more than 10 µM in [2]; more than 10 µM on D(1A) dopamine receptor; more than 10 µM in test [3]; more than 10 µM at D(4) dopamine receptor. Moreover, the Ki (in test [4]; in [5]; on D(1B) dopamine receptor [6]) was more than 10 µM in each case. Moreover, the inhibition at D(2) dopamine receptor and at D(1B) dopamine receptor [7] was less than 50% in each case.

In the case of `CC[C@H]1c2ccccc2N(c2ccccc2)C[C@@]1(C)N` (racemic), the Ki in [8] is 0.398 µM; in [1], 0.398 µM; in [2], more than 10 µM; on D(1A) dopamine receptor it was more than 10 µM; in test [3], more than 10 µM; on D(4) dopamine receptor it was 2 µM. In addition, the inhibition constant (Ki) (in test [4]; in test [5]; at D(1B) dopamine receptor [6]) was more than 10 µM throughout.
